For one data set, the system named is Saos-2 cells. The data set is described as follows: MTT cell viability assay, Saos-2 cells. It counts as cell-based. The note with it: Saos-2, six precursors 500 μM, 48 h. In short, it runs like this:
(§1)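 HeLa or Saos-2 cells seeded at 1 × 10^4 cells/well and incubated 48 h with test compound in culture medium (200, 300, 400 μM) before MTT read-out; IC50 after 48 h. Inhibitor experiments used test compound at 500 μM for 48 h with or without l-Phe (3 mM) or levamisole (1 mM). Separately, exogenous ALP (5 U/mL) was added together with test compound.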
On the technique in general: Tetrazolium assays rely on reduction of a dye to a coloured formazan, in cell work by metabolically active cells.

For a further data set, the system named is HeLa cells. The data set is described as follows: MTT cell viability assay, HeLa cells. The format is cell-based. In short, it runs like this: as §1

Turning to `c1ccc(C2CN3CCSC3=N2)cc1` (single isomer, unassigned; (-)) [(−)-tetramisole], the “rescue of precursor-treated cells by TNAP inhibitor” value is “significantly increases the cell viability” with Saos-2 cells (inhibitor 1 mM) and “hardly rescues HeLa cells” in the data set on HeLa cells (HeLa, six precursors 500 μM, inhibitor 1 mM, 48 h).

On to `N[C@@H](Cc1ccccc1)C(=O)O` [L-Phe, L-phenylalanine], for which, in the data set with Saos-2 cells (L-Phe 3 mM), the “rescue of precursor-treated cells by PLAP inhibitor” value is on record as “hardly rescue the Saos-2 cells at all”. Moreover, in the data set with HeLa cells (3 mM, cell culture), the cell compatibility result is on record as “cell compatible”.

These data come from article PMC4830347 (Journal of the American Chemical Society, 2016).
